The values that follow come from ChEMBL document CHEMBL1156306, “Discovery, biological evaluation, and structure-activity relationship of amidine based sphingosine kinase inhibitors” (J Med Chem, 2010).

For data set [1], the target named is T1, Sphingosine kinase 2 (Mus musculus) (UniProt Q9JIA7).
T1 sequence (whole entry): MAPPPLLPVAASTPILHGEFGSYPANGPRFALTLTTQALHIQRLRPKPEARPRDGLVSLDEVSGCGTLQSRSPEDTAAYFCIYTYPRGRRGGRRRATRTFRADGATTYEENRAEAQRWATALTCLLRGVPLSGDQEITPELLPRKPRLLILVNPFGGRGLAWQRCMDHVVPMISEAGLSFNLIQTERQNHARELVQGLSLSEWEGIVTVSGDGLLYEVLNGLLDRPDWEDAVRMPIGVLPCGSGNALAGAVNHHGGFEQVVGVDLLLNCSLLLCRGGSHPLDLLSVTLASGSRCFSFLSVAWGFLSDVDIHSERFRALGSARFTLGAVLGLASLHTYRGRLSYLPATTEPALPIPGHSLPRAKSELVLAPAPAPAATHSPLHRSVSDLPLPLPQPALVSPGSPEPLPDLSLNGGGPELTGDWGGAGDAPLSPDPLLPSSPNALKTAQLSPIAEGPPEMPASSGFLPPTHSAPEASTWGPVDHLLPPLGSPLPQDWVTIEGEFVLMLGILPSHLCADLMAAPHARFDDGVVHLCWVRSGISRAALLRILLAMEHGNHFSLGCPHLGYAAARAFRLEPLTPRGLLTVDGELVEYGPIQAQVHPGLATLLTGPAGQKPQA
Description: Inhibition of mouse recombinant SPHK2 expressed in baculovirus-infected Sf9 cells in presence of sphingosine. In a few lines:
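Enzyme source was a 10,000 × g supernatant of Sf9 cells infected for 72 h with baculovirus encoding mouse SphK2, using 2–3 μg protein per assay. Sphingosine phosphorylation conditions were as in an earlier report.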

Data set [2] addresses Sphingosine kinase 1 (Homo sapiens) (UniProt Q9NYA1). Particulars: Sf9.
For data set [3], the target named is T1, Sphingosine kinase 2 (Mus musculus). Description: Ratio of Ki to Km for mouse recombinant SPHK2 expressed in baculovirus-infected Sf9 cells.
Data set [4] is described as follows: Inhibition of FBS-induced cell proliferation of rat VSMC after 24 hrs by BrdU incorporation assay. It counts as functional, cell-based. In a few lines: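 Rat aortic VSMC pretreated with compound for 30 min, then stimulated with 10% FBS for 24 h. Proliferation measured by BrdU incorporation (10 μM BrdU) using an immuno-absorbance read-out, dose-response, N=6.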
On the technique in general: Incorporation of labelled thymidine or its analogues reports DNA synthesis.

Data set [5] has as its system VSMC. Description: Inhibition of FBS-induced SPHKk2 mRNA level in rat VSMC after 4 hrs by RT-PCR. Type of data set: functional, cell-based. In short, it runs like this:
(§1)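 Rat aortic VSMC stimulated with 10% FBS for 4 h. Total RNA extracted with Trizol and reverse-transcribed. Sphk1 and Sphk2 mRNA measured by quantitative real-time PCR and normalized to 18S rRNA, N=3.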

Data set [6] concerns VSMC. Kind of data set: Inhibition of FBS-induced intracellular concentration of S1P in rat VSMC. Type of data set: functional, cell-based.
The test system of data set [7] is VSMC. Description: Inhibition of FBS-induced SPHKk1 mRNA level in rat VSMC after 4 hrs by RT-PCR. It counts as functional. In a few lines:
as §1

The test system of data set [8] is VSMC. Description: Inhibition of serum-induced cell proliferation of rat VSMC.
Data set [9] in a line: Cytotoxicity against rat VSMC assessed as cell viability at 0.1 to 100 uM. It counts as cell-based. To be noted: in the assay text read “0.001 to 100 uM” for “0.1 to 100 uM”. In short, it runs like this:
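Rat aortic vascular smooth muscle cells, cultured in vitro, exposed to compound across 0.001–100 μM. Cytotoxic response read with the MultiTox-Fluor fluorescence assay, using 20 μM cyclosporine A as reference, N=3.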

The nature of data set [10]: Cytotoxicity against rat VSMC assessed as cell viability at 10 uM by microscopical analysis.
For data set [11], the target named is T2, Sphingosine kinase 2 (Rattus norvegicus) (UniProt A6JB73).
T2 sequence (whole entry): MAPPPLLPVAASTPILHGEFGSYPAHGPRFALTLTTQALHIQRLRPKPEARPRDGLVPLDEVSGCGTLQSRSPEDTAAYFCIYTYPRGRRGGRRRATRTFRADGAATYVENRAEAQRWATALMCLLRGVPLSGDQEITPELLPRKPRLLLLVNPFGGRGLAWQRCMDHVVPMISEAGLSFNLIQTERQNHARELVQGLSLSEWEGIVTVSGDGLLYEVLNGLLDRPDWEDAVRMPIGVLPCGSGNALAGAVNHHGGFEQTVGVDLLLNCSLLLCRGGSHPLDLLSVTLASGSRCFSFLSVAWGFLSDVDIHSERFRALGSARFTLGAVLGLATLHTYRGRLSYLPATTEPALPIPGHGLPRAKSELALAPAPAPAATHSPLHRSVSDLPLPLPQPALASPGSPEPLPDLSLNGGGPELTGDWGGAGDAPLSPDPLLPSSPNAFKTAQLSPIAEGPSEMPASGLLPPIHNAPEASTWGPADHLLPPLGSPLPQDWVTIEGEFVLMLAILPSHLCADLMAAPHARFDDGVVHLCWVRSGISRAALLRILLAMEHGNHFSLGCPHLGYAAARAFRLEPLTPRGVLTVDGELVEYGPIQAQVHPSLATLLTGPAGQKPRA
Description: Inhibition of [32P]S1P/FBS-stimulated SPHK2 in rat VSMC after 12 hrs relative to control. In short, it runs like this: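 Rat aortic VSMC stimulated with 10% FBS for 0, 3, 6 and 12 h. SphK2 activity measured as [32P]-S1P formation, N=3.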

Data set [12] concerns the target Protein kinase C alpha type (Homo sapiens) (UniProt P17252). Description: Inhibition of PKCalpha up to 10 uM. In a few lines: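 Compound tested at protein kinase C α at concentrations up to 10 μM.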
Data set [13] has as its target T3, Diacylglycerol kinase delta (Homo sapiens) (UniProt Q16760).
T3 sequence (whole entry): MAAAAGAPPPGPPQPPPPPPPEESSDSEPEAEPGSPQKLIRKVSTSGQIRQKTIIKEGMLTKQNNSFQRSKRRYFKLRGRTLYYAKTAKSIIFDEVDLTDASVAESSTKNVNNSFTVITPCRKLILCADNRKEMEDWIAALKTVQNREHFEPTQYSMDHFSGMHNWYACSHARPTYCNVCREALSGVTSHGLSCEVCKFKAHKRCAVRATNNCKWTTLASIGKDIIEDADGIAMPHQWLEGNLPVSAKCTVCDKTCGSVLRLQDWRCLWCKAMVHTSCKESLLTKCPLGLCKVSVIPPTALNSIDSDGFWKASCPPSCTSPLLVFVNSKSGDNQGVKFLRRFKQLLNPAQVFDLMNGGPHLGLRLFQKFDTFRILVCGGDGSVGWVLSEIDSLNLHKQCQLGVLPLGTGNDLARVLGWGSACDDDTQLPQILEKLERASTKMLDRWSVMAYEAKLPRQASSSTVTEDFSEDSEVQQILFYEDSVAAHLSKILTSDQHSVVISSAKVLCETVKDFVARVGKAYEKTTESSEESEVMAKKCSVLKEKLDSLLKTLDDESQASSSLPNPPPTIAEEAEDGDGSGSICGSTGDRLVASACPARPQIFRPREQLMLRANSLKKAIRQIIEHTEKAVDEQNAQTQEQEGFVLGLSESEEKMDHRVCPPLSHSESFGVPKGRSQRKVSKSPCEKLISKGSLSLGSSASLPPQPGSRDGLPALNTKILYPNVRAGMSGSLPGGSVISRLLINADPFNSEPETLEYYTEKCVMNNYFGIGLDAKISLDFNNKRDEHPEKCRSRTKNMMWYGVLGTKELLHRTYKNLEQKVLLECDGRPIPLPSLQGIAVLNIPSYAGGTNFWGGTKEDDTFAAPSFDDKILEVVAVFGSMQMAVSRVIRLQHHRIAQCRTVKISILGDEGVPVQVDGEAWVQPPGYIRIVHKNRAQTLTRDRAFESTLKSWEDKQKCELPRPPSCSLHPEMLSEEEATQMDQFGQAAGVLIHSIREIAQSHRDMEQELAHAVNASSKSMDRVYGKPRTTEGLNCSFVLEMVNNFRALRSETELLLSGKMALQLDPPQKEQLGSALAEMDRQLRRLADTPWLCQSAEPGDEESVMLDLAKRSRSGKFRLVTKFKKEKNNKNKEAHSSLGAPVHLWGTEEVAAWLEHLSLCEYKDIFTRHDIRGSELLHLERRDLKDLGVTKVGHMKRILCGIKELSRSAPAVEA
Description: Inhibition of DAGdelta1 up to 100 uM. In a few lines: (§2)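 Recombinant diacylglycerol kinases (γ, δ1, ζ) tested with compound at concentrations up to 100 μM.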

Data set [14] concerns the target Diacylglycerol kinase gamma (Homo sapiens) (UniProt P49619). Kind of data set: Inhibition of DAGgamma up to 100 uM. In short, it runs like this: as §2

Activity calls are given as the source filed them. The rule behind the calls is not given here.

Chain of Sphingosine kinase 1 (Homo sapiens) (Q9NYA1 whole entry): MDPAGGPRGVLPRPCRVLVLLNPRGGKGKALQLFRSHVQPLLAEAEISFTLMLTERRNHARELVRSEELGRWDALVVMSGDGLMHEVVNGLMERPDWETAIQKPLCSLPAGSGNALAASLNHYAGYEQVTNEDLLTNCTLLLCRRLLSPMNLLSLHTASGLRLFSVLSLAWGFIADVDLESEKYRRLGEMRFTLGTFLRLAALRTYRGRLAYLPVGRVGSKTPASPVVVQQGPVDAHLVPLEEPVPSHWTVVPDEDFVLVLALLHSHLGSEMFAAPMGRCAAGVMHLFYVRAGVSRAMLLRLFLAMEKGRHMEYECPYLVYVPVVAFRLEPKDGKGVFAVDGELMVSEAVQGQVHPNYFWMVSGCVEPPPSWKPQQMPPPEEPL
Chain of Diacylglycerol kinase gamma (Homo sapiens) (P49619 whole entry): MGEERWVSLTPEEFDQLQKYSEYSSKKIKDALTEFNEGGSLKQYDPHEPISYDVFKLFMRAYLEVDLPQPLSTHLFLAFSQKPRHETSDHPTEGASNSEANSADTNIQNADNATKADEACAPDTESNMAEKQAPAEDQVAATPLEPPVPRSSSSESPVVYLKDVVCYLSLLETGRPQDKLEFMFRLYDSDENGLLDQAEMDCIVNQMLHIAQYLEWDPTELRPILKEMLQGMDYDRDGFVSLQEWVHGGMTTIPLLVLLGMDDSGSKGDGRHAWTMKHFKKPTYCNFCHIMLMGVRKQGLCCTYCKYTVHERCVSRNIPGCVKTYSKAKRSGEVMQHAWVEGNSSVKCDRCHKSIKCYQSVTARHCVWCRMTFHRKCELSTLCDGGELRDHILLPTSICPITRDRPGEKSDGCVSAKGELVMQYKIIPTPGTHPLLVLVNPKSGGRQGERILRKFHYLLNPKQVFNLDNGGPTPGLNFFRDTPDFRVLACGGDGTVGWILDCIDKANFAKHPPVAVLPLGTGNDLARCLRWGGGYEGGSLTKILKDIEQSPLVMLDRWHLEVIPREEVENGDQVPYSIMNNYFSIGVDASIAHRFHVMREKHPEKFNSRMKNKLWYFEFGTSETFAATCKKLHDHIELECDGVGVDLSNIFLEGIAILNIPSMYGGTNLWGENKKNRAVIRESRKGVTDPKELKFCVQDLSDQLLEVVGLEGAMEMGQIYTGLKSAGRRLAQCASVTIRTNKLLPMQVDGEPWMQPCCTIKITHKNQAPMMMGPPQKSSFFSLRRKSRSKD

As a reminder, the Ki is the dissociation constant of the complex between target and ligand, obtained from inhibition or displacement. Regarding `CCCCCCCCc1ccc(C(=O)N[C@@H](C)C(N)=O)cc1`, the Ki in [1] and in [2] was greater than 100 µM throughout. Moreover, the Ratio in data set [3] was greater than 20.

As for `CCCCCCCCc1ccc(C(=O)N[C@@H](C)C(=O)O)cc1`, the Ki in data set [1] and in data set [2] was greater than 100 µM throughout. The Ratio in data set [3] is greater than 20.

What is called EC50 is the concentration needed to bring the measured effect to its halfway point. A lower EC50 goes with an effect from little substance. Compound `CCCCCCCCc1ccc(C(=O)N[C@@H](C)C(=N)N)cc1.Cl` registered an EC50 in data set [4] of 10 µM. In addition, the Ki in data set [1] was found to be 20 µM; in data set [2], 55 µM. The inhibition result (in the data set with VSMC [5]; with VSMC [7]; in [11]) was “inactive” throughout. Also, the inhibition result with VSMC [6] and in the data set with VSMC [8] was “Active” each time. Further, in data set [3], the Ratio turned out to be 4. Also, the Activity entry in data set [9] and in data set [10] was “Non-toxic” each time.

On to `CCCCCCCCCCCCCCc1ccc(NC(=O)C2(C(=N)N)CC2)cc1`, for which the Ki in [1] was greater than 100 µM; in [2] it was 8.4 µM. For the same compound, in data set [3], the Ratio was greater than 20.

As for `CCCCCCCCCCc1ccc(C(=O)NC2(C(=N)N)CC2)cc1`, the inhibitory constant (Ki) in data set [1] came to 4 µM; in data set [2] it was 5 µM. Also, the Ratio in [3] is 0.8.

Regarding `CCCCCCCCCCc1ccc(NC(=O)C2(C(=N)N)CC2)cc1`, the Ki was found to be 4 µM in data set [1] and 3 µM in [2]. Further, the Ratio in data set [3] came to 0.8.

Take `CCCCCCCCc1ccc(C(=O)N[C@H](C)C(=N)N)cc1`: the Ki in [1] was 25 µM; in [2], greater than 100 µM. Besides, the Ratio in data set [3] stood at 5.

Consider `CCCCCCCCCCCCCCCCc1ccc(NC(=O)C2(C(=N)N)CC2)cc1`, for which the inhibition constant (Ki) in data set [1] was greater than 100 µM; in data set [2], 30 µM. Moreover, the Ratio in data set [3] was greater than 20.

On to `CCCCCCCCCCCCc1ccc(NC(=O)C2(C(=N)N)CC2)cc1`, for which the inhibition result in data set [12], in data set [13] and in data set [14] was “inactive” in each case. For the same compound, the Ki in [1] worked out at 6 µM; in data set [2], 0.3 µM. In addition, the Ratio in data set [3] was 1.2.

As for `CCCCCCCCCCCCCCCCc1ccc(C(=O)NC2(C(=N)N)CC2)cc1`, the Ki stood at 10 µM in data set [1] and 36 µM in data set [2]. Also, in data set [3], the Ratio stood at 2.

In the case of `CCCCCCCCCCCCc1ccc(C(=O)NC2(C(=N)N)CC2)cc1`, the inhibition result in data set [12], in data set [13] and in [14] was “inactive” throughout. Moreover, the Ki in [1] was 0.5 µM; in [2], 0.2 µM. Moreover, in data set [3], the Ratio is 0.1.

Regarding `CCCCCCCCc1ccc(C(=O)NCC(=N)N)cc1`, the inhibition constant (Ki) in data set [1] is 60 µM; in data set [2], greater than 100 µM. In addition, the Ratio in data set [3] stood at 12.

On to `CCCCCCCCc1ccc(C(=O)NC2(C(=N)N)CC2)cc1`, for which the Ki came out at 23 µM in [1] and 25 µM in data set [2]. For the same compound, the Ratio in data set [3] came out at 4.6.

With `CCCCCCCCCCCCCCc1ccc(C(=O)NC2(C(=N)N)CC2)cc1`, the Ki in [1] worked out at 32 µM; in [2] it was 10 µM. In addition, the Ratio in data set [3] stood at 6.4.
